According to paper PMC5563391 (Investigational new drugs, 2015):

What was measured:
[1] = Phase 1 pharmacokinetics of ilorasertib in plasma; assay type: in vivo, human; conditions: for AUC(0-t) / half-life / AUC(0-inf): human, plasma, po; for half-life: 480 mg, t1/2, arm B, oral twice weekly
How it was run: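 Arm A patients took oral test compound once weekly, in the morning, on days 1, 8 and 15 of 28-day cycles, at 10–690 mg. Plasma was sampled intensively up to 72 h after dosing on days 1 and 15. Noncompartmental analysis gave Cmax, Tmax, t½, AUCt and AUC∞, plus dose-normalized values. Results are summarized by dose level as mean ± SD, with individual values where N=1.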

[2] = system: patients with hematologic malignancies; test: Phase 1 safety and tolerability; assay type: in vivo
How it was run: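 Four arms each ran 28-day cycles: oral once weekly (A), oral twice weekly (B), oral once weekly with IV/SC azacitidine on days 1–7 (C), and IV once weekly (D). Dose escalation followed a modified continual reassessment method, with MTD defined as a 30% DLT rate by logistic regression. Toxicity was graded continuously by CTCAE v4.0, with labs, ECG, MUGA/echocardiogram and vital signs monitored.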

[3] = system: peripheral blood mononuclear cells; test: Cell cycle analysis by flow cytometry; assay type: in vivo, human; conditions: arm A
How it was run: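 Adults with hematologic malignancies received oral test compound once weekly on days 1, 8 and 15 of 28-day cycles, at doses from 10 to 690 mg. Blood for pharmacodynamics was drawn alongside pharmacokinetic samples. Peripheral blood mononuclear cells were analysed by flow cytometry for the percentage of cells with 2N, 4N or >4N DNA. Only patients with enough cycling cells at baseline were evaluable.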

[4] = system: placental growth factor (PlGF); test: Placental growth factor concentration, biomarker of VEGF receptor inhibition; assay type: in vivo, human; conditions: arm A
How it was run: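 Arm A patients received oral test compound once weekly on days 1, 8 and 15 of 28-day cycles, at 10–690 mg. At designated time points after the first dose, blood for PlGF measurement was collected together with pharmacokinetic samples. The change from baseline in PlGF was assessed against dose.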

[5] = system: patients with advanced hematologic malignancies; test: Clinical response; assay type: in vivo, human
How it was run: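 Patients received the test compound in one of four arms, each on a 28-day cycle. Arm A took it orally once weekly on days 1, 8 and 15, and arm B orally on days 1, 2, 8, 9, 15 and 16. Arm C added IV or SC azacitidine on days 1–7 to the once-weekly oral schedule. Arm D received it IV on days 1, 8 and 15. Response used revised International Working Group criteria, or NCCN guidelines for CML.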

Structure (SMILES): Nc1ncc(-c2cnn(CCO)c2)c2scc(-c3ccc(NC(=O)Nc4cccc(F)c4)cc3)c12 [Ilorasertib]
- AUC(0-t) ([1]; 440 mg): 13500 ± 7520 ng·h/mL
- half-life ([1]; day 1, N=7): 14.9 ± 3.2 h
- half-life ([1]; day 15, N=7): 15.3 ± 5.1 h
- AUC(0-inf) ([1]; 540 mg): 6010 ± 1230 ng·h/mL
- AUC(0-t) ([1]; 540 mg, AUC0–24, arm A, oral once weekly, first dose, N=3, mean ± SD): 5800 ± 1080 ng·h/mL
- AUC(0-inf) ([1]; 640 mg): 20300 ± 15000 ng·h/mL
- AUC(0-t) ([1]; 640 mg, AUC0–24, arm A, oral once weekly, first dose, N=6, mean ± SD): 19700 ± 14800 ng·h/mL
- AUC(0-inf) ([1]; 690 mg): 8460 ng·h/mL
- renal excretion of ilorasertib as the parent drug ([1]; in vivo): negligible
- dose proportionality of Cmax and AUC∞ ([1]; oral, 80- to 690-mg dose range): generally dose proportional
- patients reporting grade 3 or 4 adverse events ([2]; 42 of 52 patients): 80.8%
- patients reporting at least 1 treatment-emergent adverse event ([2]; 51 of 52 patients): 98.1%
- grade 3/4 adverse event: anemia ([2]; 52 patients, all arms): 13.5%
- grade 3/4 adverse event: hypertension ([2]; 52 patients, all arms): 28.8%
- grade 3/4 adverse event: hypokalemia ([2]; 52 patients, all arms): 15.4%
- grade 3/4 adverse event: hypophosphatemia ([2]; 52 patients, all arms): 11.5%
- grade 3 or 4 adverse events related to ilorasertib: hypertension ([2]; 52 patients, all arms): 17.3%
- grade 3 or 4 adverse events related to ilorasertib: pancreatitis ([2]; 52 patients, all arms): 3.8%
- grade 3 or 4 adverse events related to ilorasertib: proteinuria ([2]; 52 patients, all arms): 3.8%
- Treatment-emergent adverse events, any grade: Anemia ([2]; all arms, N=52): 7 (13.5) n (%)
- Treatment-emergent adverse events, any grade: Any event ([2]; all arms, N=52): 51 (98.1) n (%)
- Treatment-emergent adverse events, any grade: Arthralgia ([2]; all arms, N=52): 8 (15.4) n (%)
- Treatment-emergent adverse events, any grade: Bone pain ([2]; all arms, N=52): 8 (15.4) n (%)
- Treatment-emergent adverse events, any grade: Decreased appetite ([2]; all arms, N=52): 8 (15.4 n (%)
- Treatment-emergent adverse events, any grade: Diarrhea ([2]; all arms, N=52): 23 (44.2) n (%)
- Treatment-emergent adverse events, any grade: Epistaxis ([2]; all arms, N=52): 7 (13.5) n (%)
- Treatment-emergent adverse events, any grade: Fatigue ([2]; all arms, N=52): 11 (21.2) n (%)
- Treatment-emergent adverse events, any grade: Headache ([2]; all arms, N=52): 8 (15.4) n (%)
- Treatment-emergent adverse events, any grade: Hypertension ([2]; all arms, N=52): 17 (32.7) n (%)
- Treatment-emergent adverse events, any grade: Hypokalemia ([2]; all arms, N=52): 18 (34.6) n (%)
- Treatment-emergent adverse events, any grade: Hypomagnesemia ([2]; all arms, N=52): 10 (19.2) n (%)
- Treatment-emergent adverse events, any grade: Hypophosphatemia ([2]; all arms, N=52): 9 (17.3) n (%)
- Treatment-emergent adverse events, any grade: Nausea ([2]; all arms, N=52): 23 (44.2) n (%)
- Treatment-emergent adverse events, any grade: Peripheral edema ([2]; all arms, N=52): 11 (21.2) n (%)
- Treatment-emergent adverse events, any grade: Proteinuria ([2]; all arms, N=52): 19 (36.5) n (%)
- Treatment-emergent adverse events, any grade: Pyrexia ([2]; all arms, N=52): 8 (15.4) n (%)
- Treatment-emergent adverse events, any grade: Vomiting ([2]; all arms, N=52): 10 (19.2) n (%)
- Treatment-emergent adverse events, grade 3/4: Acute renal failure ([2]; all arms, N=52): 3 (5.8) n (%)
- Treatment-emergent adverse events, grade 3/4: Anemia ([2]; all arms, N=52): 7 (13.5) n (%)
- Treatment-emergent adverse events, grade 3/4: Any grade 3/4 event ([2]; all arms, N=52): 42 (80.8) n (%)
- Treatment-emergent adverse events, grade 3/4: Bacteremia ([2]; all arms, N=52): 3 (5.8) n (%)
- Treatment-emergent adverse events, grade 3/4: Febrile neutropenia ([2]; all arms, N=52): 4 (7.7) n (%)
- Treatment-emergent adverse events, grade 3/4: Fungal pneumonia ([2]; all arms, N=52): 4 (7.7) n (%)
- Treatment-emergent adverse events, grade 3/4: Hypertension ([2]; all arms, N=52): 15 (28.8) n (%)
- Treatment-emergent adverse events, grade 3/4: Hypokalemia ([2]; all arms, N=52): 8 (15.4) n (%)
- Treatment-emergent adverse events, grade 3/4: Hypophosphatemia ([2]; all arms, N=52): 6 (11.5) n (%)
- Treatment-emergent adverse events, grade 3/4: Hypotension ([2]; all arms, N=52): 3 (5.8) n (%)
- Treatment-emergent adverse events, grade 3/4: Pneumonia ([2]; all arms, N=52): 4 (7.7) n (%)
- Treatment-emergent adverse events, grade 3/4: Proteinuria ([2]; all arms, N=52): 4 (7.7) n (%)
- Treatment-emergent adverse events, grade 3/4: Sepsis ([2]; all arms, N=52): 3 (5.8) n (%)
- DLTs ([2]; arm A, PO once weekly monotherapy, 640 mg, 6 patients): Grade 3 pancreatitis ^a
- recommended phase 2 dose (RPTD) ([2]; arm A, oral monotherapy once weekly): 540 mg
- DLTs ([2]; arm B, 320 or 480 mg twice weekly): No DLTs
- recommended phase 2 dose (RPTD) ([2]; arm B, oral monotherapy twice weekly): 480 mg
- DLTs ([2]; arm D, IV once weekly, 32 mg): No DLTs
- association between ilorasertib dose and cell cycle arrest [3]: No association
- increase in the number of cells with 4N DNA and polyploidy ([3]; 9 patients with sufficient cycling cells at baseline): ≥ 2 fold
- increase in PlGF ([4]; after the first dose, dose range 10 to 690 mg): ≥ 2 fold
- relationship between dose and the magnitude of change in PlGF [4]: no apparent relationship
- patients with a best response of stable disease ([5]; 52 patients): Twelve
- patients with an objective response ([5]; AML patients, among 52 patients): 3
- patients with CR with incomplete blood count recovery (CRi) ([5]; AML, arm A, 640 mg, end of cycle 1): 1
- patients with complete response (CR) ([5]; AML, arm A, 690 mg, end of cycle 8): 1
- patients with partial response ([5]; AML, arm B, 480 mg, end of cycle 2): 1
